Key:
Format in all cases: nucleic-acid assay
Nucleic Acid [1] = assay: Evaluated for thermal denaturation at pH 3.9 against poly(A)-poly(dt) synthetic DNA oligonucleotide
Procedure, shortened: (§1)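 Polymer (poly(A)·poly(U) or poly(dA)·poly(dT)) at 1.0×10^-4 M in MES buffer (0.01 M MES, 0.001 M EDTA, 0.1 M NaCl), pH set with NaOH to the listed value. Compound added to a final drug:polymer phosphate ratio of 0.3. Absorbance at 260 nm followed while heating at 0.5 °C/min in 1-cm cells. ΔTm is the Tm shift of the complex versus the free polymer.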

Nucleic Acid [2] = assay: Evaluated for thermal denaturation at pH 3.9 against poly(A)-poly(U) synthetic RNA oligonucleotide; procedure, shortened: as §1
Nucleic Acid [3] = assay: Evaluated for thermal denaturation at pH 4.9 against poly(A)-poly(U) syntheticRNA oligonucleotide; procedure, shortened: as §1
Nucleic Acid [4] = assay: Evaluated for thermal denaturation at pH 6.3 against poly(A)-poly(dt) synthetic DNA oligonucleotide; procedure, shortened: as §1
Nucleic Acid [5] = assay: Evaluated for thermal denaturation at pH 6.3 against poly(A)-poly(U) synthetic RNA oligonucleotide; procedure, shortened: as §1
Nucleic Acid [6] = assay: Thermal denaturation at pH 4.9 against poly(A)-poly(dt) synthetic DNA oligonucleotide; procedure, shortened: as §1
Nucleic Acid [7] = assay: Evaluated for thermal denaturation at pH 4.9 against poly(A)-poly(dt synthetic DNA oligonucleotide; procedure, shortened: as §1
Nucleic Acid [8] = assay: Thermal denaturation at pH 6.3 against poly(A)-poly(U) synthetic RNA oligonucleotide; procedure, shortened: as §1

ΔTm (Nucleic Acid [1])	ΔTm (Nucleic Acid [2])	ΔTm (Nucleic Acid [3])	ΔTm (Nucleic Acid [4])	ΔTm (Nucleic Acid [5])	ΔTm (Nucleic Acid [6])	ΔTm (Nucleic Acid [7])	ΔTm (Nucleic Acid [8])	SMILES
5.6	17.7	15.4	3.5	8.1	6.7			c1cc(CN2CCC(N3CCCCC3)CC2)ccc1CN1CCC(N2CCCCC2)CC1
4.1	22.2	20.7	3.3	9.8		4.5		C1CCN(C2CCN(CCCN3CCC(N4CCCCC4)CC3)CC2)CC1
			3.3	8				c1cc(CN2CCC(N3CCCCC3)CC2)cc(CN2CCC(N3CCCCC3)CC2)c1
0	11	1.3	0	0		0		CN1CCN(CCCN2CCN(C)CC2)CC1
		0	0	0		0		c1cnc(N2CCN(Cc3cccc(CN4CCN(c5ncccn5)CC4)c3)CC2)nc1
		0.9	0	0.4		0		OCC1CCCN(CCCN2CCCC(CO)C2)C1 (centres undefined)
6.1	28.7	24.5	6.1	18.1		5.6		C(CN1CCC(C2=NCCN2)CC1)CN1CCC(C2=NCCN2)CC1
0.2	2.4		0	0				c1ccc(CN2CCN(CCCN3CCN(Cc4ccccc4)CC3)CC2)cc1
		0	0	0		0		N#CC1CCN(CCCN2CCC(C#N)CC2)CC1
		1.2	0.1	0		0.7		C(CC1CCNCC1)CC1CCNCC1
10.4	34.7	22.9	6.5			8.3	7.6	C1CCN(C2CCN(CCN3CCN(CCN4CCC(N5CCCCC5)CC4)CC3)CC2)CC1
		0.5	0	0.2		0.5		OCC1CCN(CCCN2CCC(CO)CC2)CC1
8.8	23.3	20.7	8.7	16.2		9.5		c1cc(CN2CCC(C3=NCCN3)CC2)ccc1CN1CCC(C2=NCCN2)CC1
		0	0	0		0		C1CCN(CCCN2CCCCC2)CC1
			0	0				OC1CCN(Cc2ccc(CN3CCC(O)CC3)cc2)CC1
		0	0	0		0		c1cnc(N2CCN(Cc3ccc(CN4CCN(c5ncccn5)CC4)cc3)CC2)nc1
		0.3	0	0		0.2		C1CCN(CCN2CCN(CCN3CCCCC3)CC2)CC1

SMILES	ΔTm (Nucleic Acid [1])	ΔTm (Nucleic Acid [2])	ΔTm (Nucleic Acid [3])	ΔTm (Nucleic Acid [4])	ΔTm (Nucleic Acid [5])	ΔTm (Nucleic Acid [6])	ΔTm (Nucleic Acid [7])	ΔTm (Nucleic Acid [8])
c1cc(CN2CCNCC2)ccc1CN1CCNCC1				0	0			
c1cc(CN2CCN(Cc3ccc(CN4CCNCC4)cc3)CC2)ccc1CN1CCNCC1	12	29.3	15.7	2.3	0		5.1	
